Screens (PubChem)
Compounds with a hit are over-represented: about 1.7% of the library has one in this group of screens.
Rpn11 block = Rpn11 (human) deubiquitinase inhibition. AID 588493. O00487. human 26S proteasome, Ub4-pepOG fluorescence polarization; 20S core pre-blocked with epoxomicin. 360,000 tested, 0.59% active. inhibition, % at 20 µM;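 active = inhibition at 20 µM, scaled to each plate's controls, above about 33%, limit read from the data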
CSN inh = blocks human CSN-mediated cullin deneddylation | Q92905 | Purified CSN, SCF-Nedd8-OG deneddylation, fluorescence polarization | inhibition, % at 12.5 µM | 360,000 tested, 0.38% active | AID 651999;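 active = pattern-corrected inhibition above about 35%, with an unprinted fluorescence ratio check between 0.5 and 1.5, limit read from the data, passing the limit was not always enough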;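 also: 0% = enzyme with substrate and 100% = substrate without enzyme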
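Material: human Csn5 produced in HEK293T cells; Input: enzyme 0.24 nM; Reagent: SCFSkp2-Nedd8OG substrate at 10 nM final; Dosing: 12.5 µM compound; Incubation: 90 min reaction at room temperature; Detection: fluorescence polarization of the substrate; Evaluation: % inhibition of substrate cleavage by Csn5; Control set: substrate-only high control, full reaction low control.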
IDE cell activ = boosts human insulin-degrading enzyme activity in HEK cells; AID 493087; activation, % at 5.96 µM; P14735; FAbeta-B cleavage, fluorescence polarization; 0% vehicle, 100% cell-free pure enzyme wells; 340,000 tested, 0.073% active;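 active = activation above the mean of all tested compounds plus 3 SD, set per screening campaign, cut at about 17% in these data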
TPT1 inhibitor = blocks Candida albicans tRNA 2'-phosphotransferase. recombinant caTPT1, FP RNA substrate dephosphorylation. inhibition, % at 5 µM. 300,000 tested, 0.81% active. AID 1962;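 active = inhibition above the mean of all tested compounds plus 3 SD, set per screening campaign, cut at about 24% in these data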;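 also: plate controls were DMSO alone for no effect and ferristatin control at 100 nM for full effect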
IDE cell inh = inhibitors of human insulin-degrading enzyme in cells; HEK cells, FAbetaB cleavage, fluorescence polarization; inhibition, % at 5.59 µM; 320,000 tested, 0.41% active; AID 434962;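 active = percent inhibition above the average of all tested compounds plus 3 SD, set per screening campaign, cut at about 16% in these data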;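 also: IDE supplied by intact live HEK cells; FP after avidin binding of uncleaved biotin substrate so inhibition keeps polarization high; 0% = DMSO wells and 100% = 60 µM reference IDE inhibitor Ii1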
HNF4A DNA FP = change in binding of human HNF4 alpha to DNA; P41235; HNF4a-FITC DNA binding, fluorescence polarization, 1 h; activity change, % at 10 µM; 360,000 tested, 0.3% active; AID 1224865; in the data active = activity change above about 30%, passing the limit was not always enough
Starred values were filed as active, the others as inactive; · = no result given.

SMILES	Rpn11 block	CSN inh	IDE cell activ	TPT1 inhibitor	IDE cell inh	HNF4A DNA FP
Cc1ccc(S(=O)(=O)Nc2ccccn2)cc1[N+](=O)[O-]	3.3	-0.8	·	-3.3	-2.9	1.3
NC(Cc1ccc(Cl)cc1)c1csc(Nc2cc(NCCCO)ncn2)n1 (stereo not given)	-10.3	1.7	·	·	·	2.6
Cc1ccc(N2CN(Cc3cccnc3)CNC2=S)c(C)c1	-2.0	2.6	-0.7	-0.1	-4.5	-0.7
C#CCOCCOCCOCCNc1nc(N2CCN(C(=O)CCCCCCCCCCNC(=O)[C@H](CO)n3cc(CCCSC)nn3)CC2)nc(N2CCN(C(=O)CCCCCCCCCCNC(=O)[C@H](CCCN=C(N)N)n3cc(C[C@@H](C)CC)nn3)CC2)n1	108.1*	130.6*	54.8*	-2.6	-2.4	278.6
CC(=O)c1ccc(N/C=C\C(=O)c2ccc(C)cc2)cc1	0.2	-3.6	-0.5	5.9	-0.6	5.3
CCn1c(=S)[nH]c2cc(C(=O)O)ccc21	·	·	·	-3.2	-4.0	·
C=C1C(=O)c2sccc2C(c2ccc(OC)c(OC)c2)C1COC(C)=O (stereo not given)	1.8	16.1	-0.3	·	·	-0.1
O=C(c1[nH]c(C(F)(F)F)nc1-c1ccccc1)N1CCCN(Cc2ccc(F)cc2)CC1	-0.7	76.2*	·	·	·	12.2
COc1ccc(Cc2c(-c3ccco3)nc3ccc(Cl)cn23)c(C)c1	-2.3	40.1*	·	·	·	-17.4
Cc1ccc(/C=C2\SC(=S)N(c3cccnc3)C2=O)cc1	-0.5	4.6	5.8	2.3	-1.9	3.9
O=C(c1cnn(C(=O)c2ccco2)c1)c1cc(F)ccc1O	-1.6	0.2	27.4*	·	2.0	0.5
Cc1cc(=O)oc(C)c1C(=O)n1nc(C)c2c1C[C@@H]1[C@H]2C1(C)C	4.5	2.7	5.7	-4.3	-9.8	52.1*
O=c1oc(/C=C/c2ccco2)nc2sc3c(c12)CCC3	2.5	41.9*	-2.9	-0.3	-4.2	-10.7
COc1ccc2c(c1)CCc1c(C(=O)Nc3cc(C)n(Cc4ccc(Cl)cc4)n3)noc1-2	-2.1	91.4*	-3.3	-0.6	-5.5	-5.0
Cc1ccc(/C=c2\sc3nc(-c4ccco4)nn3c2=O)o1	·	43.3*	-1.9	10.9	2.1	-33.5
Cc1c2cnn(CC(=O)NC3CCCC3)c(=O)c2c(C)n1Cc1ccccc1	-2.2	-5.1	0.6	-1.9	6.2	-2.0
CCOC(=O)C1=C(C)N=c2sc(=Cc3ccc(OCC(=O)O)cc3)c(=O)n2C1c1ccc(SC)cc1 (stereo not given)	45.3*	38.4*	·	·	·	6.2
COc1ccccc1N1CCN(Cc2ccc(O)c3ncccc23)CC1	8.3	-1.1	-0.6	-2.7	5.0	-1.0
COc1ccc(S(=O)(=O)N2CCCC2=O)cc1N(C)S(C)(=O)=O	-7.5	-5.3	4.9	·	·	0.9
COc1cc(/C=C2\SC(=S)N(c3cccnc3)C2=O)ccc1O	·	149.3	-90.4	23.0	44.6*	-0.2
CCN(C(=S)Nc1cccc2ccccc12)c1ccccc1	-1.8	15.8	·	·	·	-1.6
CCOC(=O)COc1ccc(Br)cc1/C=C/c1[nH]c(=O)[nH]c(=O)c1[N+](=O)[O-]	-6.9	38.7*	-4.3	2.1	-4.4	-2.7
CCOC(=O)c1cc(-c2ccc(N3CCOCC3)cc2)nn1-c1ccccc1C(=O)O	59.9*	29.6	4.9	3.0	1.1	-49.1
C#CCOCCOCCOCCNc1nc(N2CCN(C(=O)CCCCCCCCCCNC(=O)[C@H](CO)n3cc(CCCSC)nn3)CC2)nc(N2CCN(C(=O)CCCCCCCCCCNC(=O)[C@H](CCCCN)n3cc(CCO)nn3)CC2)n1	5.4	13.7	22.2*	·	5.4	14.2
COc1cccc(/C=C2\Oc3cc(OCC(=O)N4CCCCC4)ccc3C2=O)c1OC	2.2	1.8	-0.6	-2.6	2.6	-3.2
SMILES	Rpn11 block	CSN inh	IDE cell activ	TPT1 inhibitor	IDE cell inh	HNF4A DNA FP
CN1CCN(CC(=O)n2c3c(c4ccccc42)CCCC3)CC1	-0.5	39.3*	1.6	2.0	4.7	6.2
O=C(CCc1nc2ccccc2c(=O)[nH]1)Nc1ccc(N2CCCCC2)cc1	-0.8	-3.6	-7.4	-2.9	17.4*	-7.5
COC(=O)c1cc(O)cc(OC)c1Oc1cc(C)cc(O)c1C(=O)O	·	40.6*	-1.6	1.0	-1.1	-23.1
COc1cc(Nc2ncnc(N)n2)cc(OC)c1OC	-4.5	-0.9	0.8	1.6	-2.6	-2.2
Cc1cc(=O)[nH]c(SCC(=O)NC2CCCCC2)n1	-8.4	6.2	3.4	-1.3	0.1	3.4
COc1ccc(CC(=O)Oc2ccc(C)cc2Br)cc1OC	-1.9	-2.0	3.8	-1.3	1.3	0.2
C#CCOCCOCCOCCNc1nc(N2CCN(C(=O)CCCCCCCCCCNC(=O)Cn3cc(C[C@@H](C)O)nn3)CC2)nc(N2CCN(C(=O)CCCCCCCCCCNC(=O)[C@H](CCCN=C(N)N)n3cc(C[C@@H](C)CC)nn3)CC2)n1	84.1*	44.0*	35.2*	0.3	7.9	160.0
O=C(CCS(=O)(=O)c1ccc(Br)cc1)NCc1ccc(F)cc1	-3.5	8.1	7.7	1.3	3.4	-11.7
C#CCOCCOCCOCCNc1nc(N2CCN(C(=O)CCCCCCCCCCNC(=O)[C@H]([C@@H](C)CC)n3cc(CCCCN=C(N)N)nn3)CC2)nc(N2CCN(C(=O)CCCCCCCCCCNC(=O)[C@H](CO)n3cc(CCCCCN)nn3)CC2)n1	75.1*	105.9*	40.4*	-0.4	4.2	146.1
CCOC(=O)C1=C(C)N=c2s/c(=C\c3ccc(OCC(=O)O)cc3)c(=O)n2C1c1ccccc1 (stereo not given)	6.7	-2.4	4.1	6.0	1.4	0.3
Nc1cc2nc3ccccc3oc-2cc1=O	54.3*	13.3	0.1	23.8	0.7	3.9
Cc1cc(=O)[nH]c2cc(O)ccc12	1.8	-3.5	3.5	0.7	6.2	1.1
Cc1ccc(C(=O)NC2CCN(S(=O)(=O)c3ccccc3)CC2)cc1	1.0	6.6	-0.5	-0.2	-0.6	-1.4
